Assay results from the EternaBench riboswitch data.

Tested on: MS2 coat protein
Assay: apparent Kd, MS2 coat protein; higher = weaker binding; RNA-MaP array; theophylline 2 mM where present
Summary of the method: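 Each design was made on Illumina sequencing-chip clusters by stalled E. coli RNA polymerase and titrated with SNAP-549-labelled MS2 coat protein from 0.7 or 1.5 nM, doubling to 3 µM, in the absence and then the presence of constant ligand. The buffer was 100 mM Tris-HCl pH 7.5, 80 mM KCl, 4 mM MgCl2, BSA, DTT, yeast tRNA and Tween-20. The apparent Kd is the median of filtered per-cluster fits of binding curves, with green signal normalised to red-channel RNA signal and control-cluster median Fmax.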

[1] = designed as: ON switch for theophylline, no ligand
[2] = ligand present: theophylline, designed as: ON switch for theophylline
[3] = designed as: OFF switch for theophylline, no ligand
[4] = ligand present: theophylline, designed as: OFF switch for theophylline

Sequence | apparent Kd [1] [nM] | apparent Kd [2] [nM] | apparent Kd [3] [nM] | apparent Kd [4] [nM]
CAUGGGUGGUAUCACCCAUCCAUAGGUGAUACCAGCAUCGAAAGAUGCCCUUGGCAGCACCAACAUGAGGAUCACCCAUGUAAUA | 264 | 202 |  | 
AACAUACAUGAGGAUCACCCAUGUCACGAUACCAGAUACAUGAGGAUCCCUUGGCAGCGUCAUGAGGAUCACCCAUGUUGUACAU |  |  | 16.5 | 58.3
GGGCCUGUAGGCAGGCCCACAGCGGGUGAUACCAGCAAUAAAACUUGCCCUUGGCAGCACACAGCUACAUGAGGAUCACCCAUGU | 41.2 | 70.5 |  | 
AGCAUUGUAACAGAUACCAGACUUUUAAUGCCUCUAAUUACAUGAGGAUCACCCAUGUUUGUCCCUUGGCAGCUGUUAUGAUGCA |  |  | 119 | 226
GAUGAACUAUUUGAUACCAGACUACAUGAGGAUCACCCAUGUGUGUUUAUACUUCUGUCAGUCCCUUGGCAGCAAAUAGUUUAUC |  |  | 62.5 | 106
UUUACAUGAGGAUCACCCAUGUGCCAUGAUACCAGACAUGAAAAUGUCCCUUGGCAGCAUGAAGGUACCUCAUCGGGAAACCGAA | 134 | 247 |  | 
AAUCUGUCGGGUGAUACCAGCCUCGGCGCAUCUCGCACCGAACAUGAGGAUCACCCAUGUGGCCCUUGGCAGCACAUGACAAAUC | 371 | 82.2 |  | 
CGGUUUGUGAUGGAUACCAGCAGUGUGGCUGUUUAUCCUGACAUGAGGAUCACCCAUGUGUGCCCUUGGCAGCUGUUGUGGGCUG |  |  | 76.5 | 130
GAGCUGAUGUAGAGAUUAUAUAAAAGAGAUACCAGUACAGAAAUGUACCCUUGGCAGCUCAACUUUACAUGAGGAUCACCCAUGU |  |  | 14.8 | 17.5
AUUUACAUGGUCAUAUAUAUAUCGUCAGAUACCAGACUAGAUAUAGUCCCUUGGCAGCUGUUACAUGAGGAUCACCCAUGUUAUA |  |  | 129 | 110
GCACCAGGUACGGAUACCAGCUAUAGGCCCAAUGGGCGACAUGAGGAUCACCCAUGUAAUGGCCCUUGGCAGCUGUACCUGGUGC | 88.3 | 13.7 |  | 
AUACAUGAGGAUCACCCAUGUAUAGUCGAUACCAGCUCAAGGAAGAGCCCUUGGCAGCGACACUGGUAUCCAUGGGUGAUACCAG | 22.3 | 31.5 |  | 
AAUAACAUGAGGAUCACCCAUGUAAAAGAUACCAGGGUGAUGAUCCUCCCUUGGCAGCUUACAGCUGAUCAAUAAGAUCGGCUGA |  | 257 |  | 
UAACAUGAGGAUCACCCAUGUAUAGUCGAUACCAGCUCAAGGAAGAGCCCUUGGCAGCGACACUGCCAAGCAUGGGUCAUGGCAG | 21.1 | 33.4 |  | 
ACGACGCAUAGUGAUACCAGUAGAACAUGAGGAUCACCCAUGUCUGUGGCGCACCACCUCUGCCCUUGGCAGCACUAUGCGUCAG | 13.4 | 12.8 |  | 
AGCCCUGUACUAGAUACCAGCUACAUGAGGAUCACCCAUGUGCGUCAAGACUGACUGUGUAGCCCUUGGCAGCUACUCGCAUGUA |  |  | 15.7 | 25.5
AGUGUAUCCAUCGAUACCAGCCACAACGUAACAUACACAUGAGGAUCACCCAUGUUGUGUGGCCCUUGGCAGCGGUGCCUGUGUA | 14.3 | 12.2 |  | 
UACAUGAGGAUCACCCAUGUAUGAAUGGAUACCAGAUAAAAUAAGGUCCCUUGGCAGCUAGUGAAUCGAGGGUGGGUAUCAUGAU |  |  | 11.2 | 10.3
ACACAUGAGGAUCACCCAUGUGCAAUAGAUACCAGUGACGCGGUGCACCCUUGGCAGCUGUUGCUGAGUGAUGGUUCCCUCGGAA |  |  | 36.6 | 58.5
AGCUCAUAGAGUGAUACCAGACUACAUGAGGAUCACCCAUGUUACUUUUAAAUAUCAUUUGUCCCUUGGCAGCACAUGAAGAGCA |  |  | 13.6 | 12.7
UUUGAUAGGACAGAUACCAGCGUGUUGUUGAACAUGAGGAUCACCCAUGUAGUGAUCGAGCGCCCUUGGCAGCUGGUUUGUUAGG | 382 | 306 |  | 
ACUUCAUGAGGUGAUACCAGCCAAUGACAUGAGGACAUGAGGAUCACCCAUGUUUAUGUAGGCCCUUGGCAGCACUGUAACAUGA | 20.6 | 25.9 |  | 
